Compounds with a hit are over-represented: about 4.6% of the library has one in this group of screens.
Rtt109 Vps75: blocks Candida albicans Rtt109/Vps75 acetyltransferase activity | purified Rtt109/Vps75, ThioGlo CoA-SH fluorescence, 4 h | inhibition, % at 34.9 µM | actives 0.16% (n = 330,000) | AID 540336;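 active = inhibition of at least 50% in every replicate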
HDAC3 inh: human HDAC3 inhibition. inhibition, % at 8.3 µM. AID 2718. O15379. actives 0.15% (n = 320,000). recombinant HDAC3, fluorogenic peptide/trypsin coupled, fluorescence; in the data active = inhibition above about 26%, passing the limit was not always enough
ALR H2O2 inh: human ALR oxidase inhibition via reduced H2O2 | AID 485317 | inhibition, % (no concentration beside the values) | actives 3.8% (n = 290,000) | P55789 | purified ALR, DTT oxidation, H2O2 HRP-luminol luminescence;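 active = mean replicate inhibition above about 79%, with every replicate also reaching it, limit read from the data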
Target sequence (P55789 whole entry, looked up): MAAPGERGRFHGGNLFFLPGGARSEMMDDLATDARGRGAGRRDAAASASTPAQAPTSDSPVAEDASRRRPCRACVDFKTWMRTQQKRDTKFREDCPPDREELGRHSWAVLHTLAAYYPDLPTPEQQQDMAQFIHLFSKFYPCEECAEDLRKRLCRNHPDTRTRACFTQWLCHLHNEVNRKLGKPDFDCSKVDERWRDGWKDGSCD
FAS-TE inh: FAS thioesterase (human) inhibition; inhibition, % at 15 µM; recombinant FAS-TE, OMFH fluorogenic substrate, fluorescence endpoint; actives 0.67% (n = 360,000);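 active = compounds whose normalised, plate-corrected inhibition of enzyme fluorescence in the single-dose primary screen is 50% or more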;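 note: 0% = DMSO with enzyme and 100% = substrate without enzyme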
M18AAP inhibitor: PfM18AAP enzyme inhibition | actives 1.2% (n = 290,000) | recombinant PfM18AAP, H-Glu-NHMec fluorogenic cleavage | inhibition, % at 7.35 µM;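 active = inhibition above the campaign mean inhibition over all tested compounds plus 3 SD, cut at about 28% in these data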;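 note: 0% = plate median of test compound wells and 100% = 2 mM ZnCl2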
UCH37 DUB inh: blocks the human deubiquitinase UCH37. inhibition, % (test concentration not listed). purified proteasome/UCH37, Ub-AMC cleavage fluorescence. actives 0.33% (n = 330,000);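 active = mean inhibition over replicate wells above about 20%, limit read from the data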;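 note: 0% = compound-free wells with enzyme and 100% = wells lacking proteasome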
Target sequence (Q9Y5K5 whole entry, looked up): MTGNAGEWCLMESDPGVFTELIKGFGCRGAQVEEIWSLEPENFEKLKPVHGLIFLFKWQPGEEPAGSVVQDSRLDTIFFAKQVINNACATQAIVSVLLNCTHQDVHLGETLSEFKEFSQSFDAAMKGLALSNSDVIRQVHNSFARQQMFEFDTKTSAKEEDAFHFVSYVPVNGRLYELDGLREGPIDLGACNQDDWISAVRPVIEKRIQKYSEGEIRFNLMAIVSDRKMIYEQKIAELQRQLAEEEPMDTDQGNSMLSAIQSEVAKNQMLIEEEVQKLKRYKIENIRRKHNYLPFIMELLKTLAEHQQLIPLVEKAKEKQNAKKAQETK
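system = Proteasome-associated human UCH37 deubiquitinase | amount = 0.15 nM proteasome as dispensed | medium = pH 7.4 Tris-HCl (50 mM) with ovalbumin, ATP-MgCl2, DTT | incubation = 30 min preincubation with enzyme, 25 min cleavage at room temperature | detection = AMC fluorescence 355/460 nm | read-out basis = percent inhibition | controls = no-proteasome and no-compound wells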
* hit, by the source's call; i = inactive; ? = inconclusive; / = not tested or not shown.

SMILES | Rtt109 Vps75 | HDAC3 inh | ALR H2O2 inh | FAS-TE inh | M18AAP inhibitor | UCH37 DUB inh
COc1ccc(/C=C(/NC(=O)c2ccc(OC)c(OC)c2)C(=O)NCCc2c[nH]c3ccccc23)cc1 | -11 | 7 | -1 | -3 | 2 | 3
O=C(CSc1nc2ccccc2c(=O)n1-c1ccccc1F)Nc1ccc2c(c1)CCC2 | 3 | 10 | -1 | 26 | -6 | 2
COc1cc(C=NNC(=O)c2ccc(Cn3cc(Br)c([N+](=O)[O-])n3)o2)cc(OC)c1O | / | / | / | / | / | 8
O=c1[nH]ccc2c(O)cccc12 | 1 | -3 | 98* | -3 | / | -4
N#Cc1c(SCC(=O)Nc2ccc(Cl)cc2Cl)sc2c(O)cc(=O)[nH]c12 | 1 | 2 | 99* | 1 | 11 | 6
Cc1[nH]nc2c1C(c1cn[nH]c1-c1ccc(F)cc1)C(C#N)=C(N)O2 (centres undefined) | 4 | -2 | 92* | -12 | 4 | 0
O=C(COc1ccc(C=NNC(=O)c2ccncc2)cc1)Nc1ccccc1 | / | / | / | / | / | -89
COc1ccccc1N1CCN(C(c2cccs2)C(C)NC(=O)C(=O)N2CCOCC2)CC1 (centres undefined) | 7 | -14 | 89* | 2 | 3 | 2
CN(C)CC(=O)c1ccc(-c2ccccc2)cc1 | 6 | 0 | 62 | -3 | -1 | 0
O=C(Nc1cccc(-c2cn3ccccc3n2)c1)c1ccccc1 | 23 | ? | 95* | 0 | 5 | 1
CC(=NNS(=O)(=O)c1ccc(Br)cc1)c1ccc(C)o1 | / | / | / | / | / | 2
COc1ccc(C=NNC(=O)c2c(Br)cnn2C)c2ccccc12 | / | / | / | / | / | 0
CCc1ccc2cccc3c2c1N=CN3C | 0 | -2 | 100* | -2 | / | 2
Fc1cccc(C=NNc2ccc(Cl)nn2)c1 | / | / | / | / | / | 1
C=CCNC(=S)N=c1scc(C)n1C | / | / | / | / | / | 7
COc1ccc2cc(C(N)=O)c(=NNC(=O)c3ccco3)oc2c1 | / | / | / | / | / | 11
CC(C)(C)c1cc(-c2n[nH]c(=S)n2-c2ccc(Cl)cc2)n[nH]1 | 5 | 17 | 93* | -4 | -1 | 6
COc1cccc(N/N=C/c2cccc(Br)c2O)c1 | -10 | 7 | 99* | 30 | -2 | /
N#CC1=C(SCC(=O)c2ccccc2)NC2=C(C(=O)CCC2)C1c1ccco1 (centres undefined) | 5 | 1 | 87* | 11 | 24 | 6
COc1ccccc1-c1c(-c2ccc(O)cc2O)n[nH]c1C(F)(F)F | 13 | 7 | 97* | 5 | 7 | 0
COc1cccc(C=NNC(=O)c2nnn(-c3nonc3N)c2C(C)C)c1OCc1ccc(F)cc1 | / | / | / | / | / | 1
C[C@H](N)c1nnc(SCC(=O)c2ccc(Cl)cc2)o1 | -5 | / | / | -6 | -19 | 0
O=C(COc1ccc(Nc2ccccc2)cc1)Nc1ccncc1 | 6 | 2 | 90* | 1 | / | 1
Oc1ccccc1Cn1nnc2ccccc21 | 3 | -7 | / | -4 | 6 | 1
CN(C)N=C/C=C1\CCC/C(=C/c2cccs2)C1=O | / | / | / | / | / | 4
SMILES | Rtt109 Vps75 | HDAC3 inh | ALR H2O2 inh | FAS-TE inh | M18AAP inhibitor | UCH37 DUB inh
Cc1ccc(C2Cc3cc(O)c(O)cc3CN2)cc1 (centres undefined) | / | -11 | 99* | -7 | / | 3
COc1ccc(/C=N/Nc2cc(C)nc3ccc(OC)cc23)c(OC)c1 | 7 | 2 | 86* | -5 | 7 | /
Cc1nnsc1-c1onc(C)c1C(=O)ON=Cc1ccc(Cl)cc1 | / | / | / | / | / | 7
CC(=NOC(=O)c1ccc(C)cc1)c1c(C)nc2cc(C)ccn12 | / | / | / | / | / | -1
COc1ccccc1NCCC(=O)OCC(=O)NCc1ccco1 | 2 | -12 | 99* | -8 | 5 | -1
CCOC(=O)c1ccc(S(=O)(=O)N2CC(=O)Nc3ccccc32)cc1 | -7 | 5 | 99* | -3 | 0 | -1
Cn1c(N)c(N2CCN(c3ccccc3)CC2)c(=O)[nH]c1=O | 4 | -3 | 98* | -5 | -9 | 4
O=C(NN=C1CCCC1)c1n[nH]c2c1CCCC2 | 8 | -7 | 99* | -8 | -9 | 4
COCCNS(=O)(=O)c1ccc2c(c1)C(=NO)c1cc(S(=O)(=O)NCCOC)ccc1-2 | 52* | / | / | -85 | 4 | -20
COc1ccccc1NC(=O)/C=C/c1cc([N+](=O)[O-])ccc1OC(F)F | -3 | -1 | -12 | 4 | 2 | 2
O=C(CN1C(=O)NC2NC(=O)NC21)NN=Cc1ccccc1O (centres undefined) | / | / | / | / | / | -56
COc1ccccc1OCCC(=O)N1CCN(c2ccccc2OC)CC1 | -7 | 10 | 82* | -4 | -8 | 3
CCCOc1ccc2ccccc2c1C=Nn1c(C)nnc1-n1nc(C)cc1C | / | / | / | / | / | -2
COc1ccc(-c2nn(-c3ccccc3)cc2C(=O)NN=Cc2ccc([N+](=O)[O-])o2)cc1 | / | / | / | / | / | 7
Clc1ccc(SCc2cn3ccsc3n2)cc1 | 5 | 0 | 32 | 3 | -1 | 3
O=C(CNC(=O)c1ccc(S(=O)(=O)N2CCCC2)cc1)NN=Cc1ccccc1 | / | / | / | / | / | 3
COc1cc(/C=N/NC(=O)CSc2n[nH]c(=O)[nH]c2=O)cc(OC)c1O | -11 | 4 | 98* | -1 | 14 | /
O=C(O)CCCC(=O)Nc1cccc(C(=O)Nc2ccccc2C(=O)O)c1 | -4 | ? | -3 | -6 | 2 | 3
Cc1cccc(N2C(=O)C(O)=C(C(=O)c3cccs3)C2c2ccc(C(C)C)cc2)n1 (centres undefined) | 21 | -4 | 98* | 48 | -14 | 7
CC(=NNc1cc(Cl)nc(C)n1)c1ccccc1 | / | / | / | / | / | 3
O=C1NN(c2ccccc2)C(=O)C1=Cc1ccccc1 | / | / | / | -6 | / | /
COc1cc(-c2nc3ccccn3c2N=Cc2cc(OC)c(O)cc2Cl)ccc1O | / | / | / | / | / | -10
O=C(O)CN=C1CC(c2ccccc2)CC(=O)/C1=C(\O)CCCN1C(=O)c2ccccc2C1=O (centres undefined) | / | / | / | / | / | 2
CCCOC(=O)c1c(NC(=O)C2CCCO2)sc(C(=O)OC)c1C (centres undefined) | -1 | / | / | 15 | 39* | -21
O=S(=O)(NCC(c1cccnc1)N1CCN(c2ccccc2)CC1)c1cccs1 (centres undefined) | 14 | -3 | 98* | -4 | -11 | -4
SMILES | Rtt109 Vps75 | HDAC3 inh | ALR H2O2 inh | FAS-TE inh | M18AAP inhibitor | UCH37 DUB inh
CC1CCC/C(=C\Nc2ccc(O)cc2)C1=O (centres undefined) | 7 | 3 | 99* | -3 | 22 | 15
CCOC(=O)C1CCCN(C(=O)/C(=C/c2ccco2)NC(=O)c2ccccc2)C1 (centres undefined) | 13 | 3 | 10 | -8 | 30* | 3
COc1ccc(C2=NN(c3ccccc3)C(c3cn(CCC(=O)O)nc3-c3ccccc3)C2)cc1 (centres undefined) | -5 | -39 | 94* | -7 | -3 | -337
CC(O)(c1cccnc1)c1nc(-c2ccc(S(C)(=O)=O)cc2)cs1 (centres undefined) | / | / | / | -9 | / | /
O=C(NN=Cc1ccc(Cl)cc1)c1nc2ccc([N+](=O)[O-])cc2c(=O)[nH]1 | / | / | / | / | / | 12
CC(C)CCN1C(=O)c2ccc(C(=O)Nc3cc(C(=O)O)cc(C(=O)O)c3)cc2C1=O | -6 | 0 | 0 | 13 | 0 | 2
O=C(Nc1sc2c(c1-c1nc3ccccc3[nH]1)CCCC2)C1CCCC1 | 1 | 8 | 8 | 12 | 7 | -185
Cc1sc2c3ccsc3ccc2[n+]1C | 115* | 13 | 56 | -7 | 30* | -5

Source: PubChem BioAssay
